Test results published in ChEMBL document CHEMBL1142628, “Antineoplastic agents 430. Isolation and structure of cribrostatins 3, 4, and 5 from the republic of maldives cribrochalina species” (2000).
Values after ≈ are worked out from the molar mass of the structure shown. Active and inactive are the calls of the source. The rule behind the calls is not given here.

Legend:
BXPC-3 = assay: Growth inhibition of human BXPC3 cells; assay type: functional
OVCAR-3 = assay: Growth inhibition of human OVCAR-3 cells; assay type: functional
Summary of the method: (§1)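 NCI 60-cell-line screen run by the standard NCI protocol. Each test agent ran in quadruplicate, with a top concentration of 10^-5 M and five log-spaced dilutions. GI50 values were averaged and reported as negative log GI50.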

SF-295 [1] = assay: (§2) Growth inhibition of human SF295 cells; assay type: functional
Summary of the method: (§3)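 NCI human tumor cell line panel screen run to the standard NCI protocol. Each compound tested in quadruplicate with a top concentration of 10^-5 M and five log-spaced dilutions. GI50 values were averaged across replicates and reported as negative log GI50.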

NCI-H460 [2] = assay: (§4) Growth inhibition of human NCI-H460 cells; assay type: functional; summary of the method: as §1
KM-20L2 = assay: Growth inhibition of human KM20L2 cells; assay type: functional
DU-145 = assay: Growth inhibition of human DU145 cells; assay type: functional; summary of the method: as §1
P388 = assay: Growth inhibition of mouse P388 cells; assay type: functional
Candida albicans = assay: Antifungal activity against Candida albicans ATCC 90028 at 100 ug/disk by disk diffusion method; assay type: functional, organism-based
Cryptococcus neoformans = assay: Antifungal activity against Cryptococcus neoformans ATCC 90112 at 100 ug/disk by disk diffusion method; assay type: functional, organism-based
Micrococcus luteus = assay: Antibacterial activity against Micrococcus luteus Presque Isle 456 at 100 ug/disk by disk diffusion method; assay type: functional, organism-based
Staphylococcus aureus = assay: Antibacterial activity against Staphylococcus aureus ATCC 29213 at 100 ug/disk by disk diffusion method; assay type: functional, organism-based
Enterococcus faecalis = assay: Antibacterial activity against Enterococcus faecalis ATCC 29212 at 100 ug/disk by disk diffusion method; assay type: functional, organism-based
Bacillus subtilis = assay: Antibacterial activity against Bacillus subtilis Presque Isle 620 at 100 ug/disk by disk diffusion method; assay type: functional, organism-based
Streptococcus pneumoniae = assay: Antibacterial activity against Streptococcus pneumoniae ATCC 6303 at 100 ug/disk by disk diffusion method; assay type: functional, organism-based
[3] = test system: Stenotrophomonas maltophilia; assay: Antibacterial activity against Stenotrophomonas maltophilia ATCC 13637 at 100 ug/disk by disk diffusion method; assay type: functional, organism-based
Escherichia coli = assay: Antibacterial activity against Escherichia coli ATCC 25922 at 100 ug/disk by disk diffusion method; assay type: functional, organism-based
Enterobacter cloacae = assay: Antibacterial activity against Enterobacter cloacae ATCC 13047 at 100 ug/disk by disk diffusion method; assay type: functional, organism-based
Neisseria gonorrhoeae [4] = assay: Antibacterial activity against Neisseria gonorrhoeae ATCC 49226 by disk diffusion method; assay type: functional
Neisseria gonorrhoeae [5] = assay: Antibacterial activity against penicillin-resistant Neisseria gonorrhoeae isolate by disk diffusion method; assay type: functional
CCRF-CEM = assay: Growth inhibition of human CCRF-CEM cells; assay type: functional; summary of the method: as §1
[6] = Growth inhibition of human HL60(TB) cells; assay type: functional, HL-60(TB); settings: HL-60
Summary of the method: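 NCI human tumour cell-line panel screen run by the standard NCI protocol. Each compound was tested in quadruplicate, with an upper concentration limit of 10^-5 M and five log-spaced dilutions. GI50 values were averaged and reported as negative log GI50.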

K562 = assay: Growth inhibition of human K562 cells; assay type: functional; summary of the method: as §1
MOLT-4 = assay: Growth inhibition of human MOLT4 cells; assay type: functional; summary of the method: as §1
RPMI-8226 = assay: Growth inhibition of human RPMI8226 cells; assay type: functional; summary of the method: as §1
SR = assay: Growth inhibition of human SR cells; assay type: functional; summary of the method: as §3
A549 = assay: Growth inhibition of human A549/ATCC cells; assay type: functional; summary of the method: as §1
HOP-62 = assay: Growth inhibition of human HOP62 cells; assay type: functional; summary of the method: as §1
HOP-92 = assay: Growth inhibition of human HOP92 cells; assay type: functional; summary of the method: as §1
NCI-H226 = assay: Growth inhibition of human NCI-H226 cells; assay type: functional; summary of the method: as §1
NCI-H460 [7] = assay: as §4; assay type: functional; summary of the method: as §1; remark: listed apart in the source
NCI-H522 = assay: Growth inhibition of human NCI-H522 cells; assay type: functional; summary of the method: as §1
COLO 205 = assay: Growth inhibition of human COLO205 cells; assay type: functional; summary of the method: as §1
KM12 = assay: Growth inhibition of human KM12 cells; assay type: functional; summary of the method: as §1
SW-620 = assay: Growth inhibition of human SW620 cells; assay type: functional; summary of the method: as §3
SNB-75 = assay: Growth inhibition of human SNB75 cells; assay type: functional; summary of the method: as §3
U-251 = assay: Growth inhibition of human U251 cells; assay type: functional; summary of the method: as §3
LOX IMVI = assay: Growth inhibition of human LOX IMVI cells; assay type: functional; summary of the method: as §1
Malme-3M = assay: Growth inhibition of human MALME-3M cells; assay type: functional; summary of the method: as §1
SK-MEL-5 = assay: Growth inhibition of human SK-MEL-5 cells; assay type: functional; summary of the method: as §3
UACC-62 = assay: Growth inhibition of human UACC62 cells; assay type: functional; summary of the method: as §3
OVCAR-4 = assay: Growth inhibition of human OVCAR4 cells; assay type: functional; summary of the method: as §1
OVCAR-8 = assay: Growth inhibition of human OVCAR8 cells; assay type: functional; summary of the method: as §1
786-0 = assay: Growth inhibition of human 786-0 cells; assay type: functional; summary of the method: as §1
ACHN = assay: Growth inhibition of human ACHN cells; assay type: functional; summary of the method: as §1
RXF 393 = assay: Growth inhibition of human RXF393 cells; assay type: functional; summary of the method: as §3
SN12C = assay: Growth inhibition of human SN12C cells; assay type: functional; summary of the method: as §3
PC-3 = assay: Growth inhibition of human PC3 cells; assay type: functional; summary of the method: as §1
MCF7 [8] = assay: Growth inhibition of human MCF7 cells; assay type: functional; summary of the method: as §1
MCF7 [9] = assay: Growth inhibition of human adriamycin-resistant MCF7 cells; assay type: functional; summary of the method: as §3
MDA-MB-231 = assay: Growth inhibition of human MDA-MB-231/ATCC cells; assay type: functional; summary of the method: as §1
Hs-578T = assay: Growth inhibition of human HS578T cells; assay type: functional; summary of the method: as §1
MDA-MB-435 = assay: Growth inhibition of human MDA-MB-435 cells; assay type: functional; summary of the method: as §1
MDA-N = assay: Growth inhibition of human MDA-N cells; assay type: functional; summary of the method: as §1
T47D = assay: Growth inhibition of human T47D cells; assay type: functional; summary of the method: as §3
SF-268 = assay: Growth inhibition of human SF268 cells; assay type: functional; summary of the method: as §3
SF-295 [10] = assay: as §2; assay type: functional; summary of the method: as §3; remark: listed apart in the source
SF-539 = assay: Growth inhibition of human SF539 cells; assay type: functional; summary of the method: as §3

## C/C=C(/C)C(=O)OCc1nccc2c1C(=O)C(N)=C(C)C2=O [CRIBROSTATIN 3]
BXPC-3
  GI50: > 1 µg/mL
OVCAR-3
  GI50: 0.77 µg/mL (≈ 2.56 µM)
SF-295 [1]
  GI50: > 1 µg/mL
NCI-H460 [2]
  GI50: > 1 µg/mL
KM-20L2
  GI50: > 1 µg/mL
DU-145
  GI50: > 1 µg/mL
P388
  GI50: 2.49 µg/mL (≈ 8.29 µM)
P388; read-out: ED50 (the source's name)
  EC50: 2.5 µg/mL (≈ 8.32 µM)
Candida albicans
  Activity: inactive
Cryptococcus neoformans
  Activity: inactive
Micrococcus luteus
  Activity: inactive
Staphylococcus aureus
  Activity: inactive
Enterococcus faecalis
  Activity: inactive
Bacillus subtilis
  Activity: inactive
Streptococcus pneumoniae
  Activity: inactive
[3]
  Activity: inactive
Escherichia coli
  Activity: inactive
Enterobacter cloacae
  Activity: inactive
Neisseria gonorrhoeae [4]
  MIC: 0.0975 µg/disc
Neisseria gonorrhoeae [5]
  MIC: 0.39 µg/disc
CCRF-CEM
  GI50: 4.27 µM
[6]
  GI50: 3.09 µM
K562
  GI50: 7.41 µM
MOLT-4
  GI50: 4.9 µM
RPMI-8226
  GI50: 8.51 µM
SR
  GI50: 3.39 µM
A549
  GI50: 3.47 µM
HOP-62
  GI50: 5.37 µM
HOP-92
  GI50: 9.55 µM
NCI-H226
  GI50: 7.08 µM
NCI-H460 [7]
  GI50: 3.02 µM
NCI-H522
  GI50: 3.89 µM
COLO 205
  GI50: 5.89 µM
KM12
  GI50: 4.9 µM
SW-620
  GI50: 3.63 µM
SNB-75
  GI50: 4.79 µM
U-251
  GI50: 3.24 µM
LOX IMVI
  GI50: 4.07 µM
Malme-3M
  GI50: 0.617 µM
SK-MEL-5
  GI50: 1.1 µM
UACC-62
  GI50: 2.51 µM
OVCAR-4
  GI50: 5.25 µM
OVCAR-8
  GI50: 8.71 µM
786-0
  GI50: 5.89 µM
ACHN
  GI50: 9.55 µM
RXF 393
  GI50: 4.9 µM
SN12C
  GI50: 6.17 µM
PC-3
  GI50: 2 µM
MCF7 [8]
  GI50: 4.68 µM
MCF7 [9]
  GI50: 4.57 µM
MDA-MB-231
  GI50: 8.71 µM
Hs-578T
  GI50: 6.31 µM
MDA-MB-435
  GI50: 1.82 µM
MDA-N
  GI50: 1.91 µM
T47D
  GI50: 6.46 µM
SF-268
  GI50: 6.31 µM
SF-295 [10]
  GI50: 3.63 µM
SF-539
  GI50: 4.79 µM
